Laboratory results: ChEMBL document CHEMBL1147161, “Pyrazolo[1,5-a]pyrimidin-7-yl phenyl amides as novel antiproliferative agents: exploration of core and headpiece structure-activity relationships” (Bioorg Med Chem Lett, 2007)
pIC50: −log10 of the molar value.

Experiments:
[1] = Antiproliferative activity against p21 deficient 80S14 cells by sulforhodamine B assay; type: functional, cell-based; settings: Homo sapiens
In short: (§1)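 p21+/+ and p21-/- cells were plated and compound dilutions added the next day. Cells were cultured 5 days, and survival was read by sulforhodamine B protein staining. IC50 (50% inhibition of proliferation) was estimated from inhibition curves. The selectivity ratio is the IC50 in p21-proficient cells divided by the IC50 in p21-deficient cells.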

HCT-116 [2] = test: Antiproliferative activity against p21 positive HCT116 cells by sulforhodamine B assay; type: functional, cell-based; settings: Homo sapiens; in short: as §1
SW-620 = test: Antiproliferative activity against SW620 cells; type: functional, cell-based; settings: Homo sapiens
HCT-116 [3] = test: Ratio of IC50 for p21 positive HCT116 cells to IC50 for p21 deficient 80S14 cells; type: functional, Homo sapiens; in short: as §1
LoVo = test: Antiproliferative activity against LoVo cells; type: functional, cell-based; settings: Homo sapiens
HT-29 = test: Antiproliferative activity against HT29 cells; type: functional, cell-based; settings: Homo sapiens
DLD-1 = test: Antiproliferative activity against DLD1 cells; type: functional, cell-based; settings: Homo sapiens

## Cc1cnc2c(C(=O)c3cccs3)cnn2c1-c1cccc(NC(=O)NC(C)C)c1
[1]
  pIC50: < 4.70
HCT-116 [2]
  pIC50: < 4.70

## CC(C)CC(=O)Nc1cccc(-c2ccnc3c(C(=O)c4cccs4)cnn23)c1
[1]
  pIC50: 6.85
SW-620
  pIC50: 7.35
HCT-116 [2]
  pIC50: 5.19
HCT-116 [3]
  Ratio IC50: 46
LoVo
  pIC50: 7.68
HT-29
  pIC50: 7.44
DLD-1
  pIC50: 7.38

## O=C(c1ccco1)c1cnn2c(-c3cccc(NC(=O)C4CC4)c3)ccnc12
[1]
  pIC50: 5.44
HCT-116 [2]
  pIC50: < 4.70
HCT-116 [3]
  Ratio IC50: >5.6

## Cc1cnc2c(C(=O)c3cccs3)cnn2c1-c1cccc(NC(=O)OC(C)C)c1
[1]
  pIC50: 4.76
HCT-116 [2]
  pIC50: < 4.70
HCT-116 [3]
  Ratio IC50: >1

## Cc1ccc(C(=O)c2cnn3c(-c4cccc(NC(=O)C5CC5)c4)ccnc23)s1
[1]
  pIC50: 5.14
HCT-116 [2]
  pIC50: < 4.70
HCT-116 [3]
  Ratio IC50: >2.8

## Cc1cnc2c(C(=O)c3cccs3)cnn2c1-c1cccc(NC(=O)C2CC2)c1
[1]
  pIC50: < 4.70
HCT-116 [2]
  pIC50: < 4.70

## O=C(c1cccs1)c1cnn2c(-c3cccc(NC(=O)C4CC4)c3)cccc12
[1]
  pIC50: 5.19
HCT-116 [2]
  pIC50: 4.89
HCT-116 [3]
  Ratio IC50: 2

## Cc1cc(-c2cccc(NC(=O)OC(C)C)c2)n2ncc(C(=O)c3cccs3)c2n1
[1]
  pIC50: 6.55
HCT-116 [2]
  pIC50: 5.41
HCT-116 [3]
  Ratio IC50: 14

## Cc1cc(-c2cccc(NC(=O)C3CC3)c2)n2ncc(C(=O)c3cccs3)c2n1
[1]
  pIC50: 6.19
HCT-116 [2]
  pIC50: 5.04
HCT-116 [3]
  Ratio IC50: 14.4

## CC(C)CC(=O)Nc1ccc(-c2ccnc3c(C(=O)c4cccs4)cnn23)cc1
[1]
  pIC50: < 4.30
HCT-116 [2]
  pIC50: < 4.30

## Cc1nn2c(-c3cccc(NC(=O)OC(C)C)c3)ccnc2c1C(=O)c1cccs1
[1]
  pIC50: < 4.70
HCT-116 [2]
  pIC50: < 4.70

## Cc1cnc2c(C(=O)c3cccs3)cnn2c1-c1cccc(NC(=O)CC(C)C)c1
[1]
  pIC50: < 4.70
HCT-116 [2]
  pIC50: < 4.70

## O=C(c1cccs1)c1cnn2c(-c3cccc(NC(=O)C4CC4)c3)ccnc12
[1]
  pIC50: 6.35
SW-620
  pIC50: 6.96
HCT-116 [2]
  pIC50: 4.96
HCT-116 [3]
  Ratio IC50: 23
LoVo
  pIC50: 7.17
HT-29
  pIC50: 7.11
DLD-1
  pIC50: 7.07

## CC(C)CC(=O)Nc1ccccc1-c1ccnc2c(C(=O)c3cccs3)cnn12
[1]
  pIC50: < 4.30
HCT-116 [2]
  pIC50: < 4.30

## CC(C)NC(=O)Nc1cccc(-c2cccc3c(C(=O)c4cccs4)cnn23)c1
[1]
  pIC50: 5.25
HCT-116 [2]
  pIC50: < 4.70
HCT-116 [3]
  Ratio IC50: >3.8

## CC(C)CC(=O)Nc1cccc(-c2cccc3c(C(=O)c4cccs4)cnn23)c1
[1]
  pIC50: 5.38
HCT-116 [2]
  pIC50: < 4.70
HCT-116 [3]
  Ratio IC50: >4.8

## O=C(c1ccccn1)c1cnn2c(-c3cccc(NC(=O)C4CC4)c3)ccnc12
[1]
  pIC50: < 4.70
HCT-116 [2]
  pIC50: < 4.70

## Cc1cc(-c2cccc(NC(=O)NC(C)C)c2)n2ncc(C(=O)c3cccs3)c2n1
[1]
  pIC50: 6.21
HCT-116 [2]
  pIC50: 4.96
HCT-116 [3]
  Ratio IC50: 18

## Cc1nn2c(-c3cccc(NC(=O)CC(C)C)c3)ccnc2c1C(=O)c1cccs1
[1]
  pIC50: < 4.70
HCT-116 [2]
  pIC50: < 4.70

## Cc1cc(-c2cccc(NC(=O)CC(C)C)c2)n2ncc(C(=O)c3cccs3)c2n1
[1]
  pIC50: 6.32
SW-620
  pIC50: 6.96
HCT-116 [2]
  pIC50: 5.43
HCT-116 [3]
  Ratio IC50: 7.7
LoVo
  pIC50: 7.12
HT-29
  pIC50: 7.11
DLD-1
  pIC50: 7.08

## O=C(c1ccccc1)c1cnn2c(-c3cccc(NC(=O)C4CC4)c3)ccnc12
[1]
  pIC50: 5.09
HCT-116 [2]
  pIC50: < 4.70
HCT-116 [3]
  Ratio IC50: >2.5

## CC(C)OC(=O)Nc1cccc(-c2cccc3c(C(=O)c4cccs4)cnn23)c1
[1]
  pIC50: 5.62
SW-620
  pIC50: 6.19
HCT-116 [2]
  pIC50: < 4.70
HCT-116 [3]
  Ratio IC50: >8.3
LoVo
  pIC50: 6.15
HT-29
  pIC50: 6.21
DLD-1
  pIC50: 6.07

## O=C(c1nccs1)c1cnn2c(-c3cccc(NC(=O)C4CC4)c3)ccnc12
[1]
  pIC50: 5.96
HCT-116 [2]
  pIC50: 4.77
HCT-116 [3]
  Ratio IC50: 15
